Here are results for four compounds from ChEMBL document CHEMBL1649346, “Antiproliferative activity of phenylbutyrate ester of haloperidol metabolite II [(±)-MRJF4] in prostate cancer cells” (Eur J Med Chem, 2011).

Assay [1] can be described thus: Displacement of [3H]DTG from sigma 2 receptor in guinea pig brain membrane after 120 mins by liquid scintillation counting. Type of assay: cell membranes, Cavia porcellus. In short, it runs like this: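 Guinea pig membranes were incubated 120 min at room temperature with 3 nM [³H]DTG and (+)-SKF10,047 to mask σ1 sites, in 50 mM Tris-HCl pH 8.0. DTG defined nonspecific binding. Samples were filtered on PEI-presoaked glass-fibre filters, washed and counted by liquid scintillation; Ki was calculated.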

A further assay concerns the target D(3) dopamine receptor (Rattus norvegicus, UniProt P19020). The assay can be described thus: Displacement radioligand form dopamine D3 receptor in rat olfactory tubercle by liquid scintillation counting. Type of assay: tissue-based.
Assay [2] has as its system LNCaP. As to the kind of experiment: Antiproliferative activity against human LNCAP cells after 24 hrs by MTT assay. Type of assay: functional, cell-based. In short, it runs like this:
(§1)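 LNCaP cells were grown in RPMI 1640 with 10% heat-inactivated FBS, penicillin/streptomycin, HEPES, 1 mM pyruvate and 2.5 g/L glucose. PC3 cells were grown in RPMI 1640 with 10% FBS and penicillin/streptomycin, at 37 °C in 5% CO₂. Cells were seeded at 4 × 10⁴ per well and left to adhere overnight. Compounds were diluted 1:1000 from DMSO stocks, with a 0.1% DMSO vehicle, and incubated 24–96 h without medium change. MTT was added for 4 h, the formazan dissolved in DMSO, and A570 read. Runs were in quadruplicate; ED50 was taken from dose-effect curves against vehicle.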
(In general: Formazan colour is commonly taken as a measure of viable cells.)

Assay [3] concerns PC-3. As to the kind of experiment: Antiproliferative activity against human PC3 cells after 24 hrs by MTT assay. The following applies: PC-3, 24 h. Type of assay: functional, cell-based. An outline of the steps:
as §1

For assay [4], the target named is Sigma non-opioid intracellular receptor 1 (Cavia porcellus, UniProt Q60492). As to the kind of experiment: Displacement of [3H]-(+)-pentazocine from sigma 1 receptor in guinea pig brain membrane after 150 mins by liquid scintillation counting. Type of assay: cell membranes. An outline of the steps: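 Guinea pig membranes were incubated to equilibrium, 150 min at 37 °C, with 3 nM [³H]-(+)-pentazocine (45 Ci/mmol) and increasing levels of displacer in 50 mM Tris-HCl pH 7.4. Haloperidol defined nonspecific binding. Samples were filtered on PEI-presoaked glass-fibre filters, washed with ice-cold buffer and counted by liquid scintillation; Ki was calculated.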
(In general: In a radioligand displacement assay an active substance lowers the binding of a labelled ligand.)

Another assay concerns the target D(2) dopamine receptor (Rattus norvegicus, UniProt P61169). The assay can be described thus: Displacement radioligand form dopamine D2 receptor in rat striatum by liquid scintillation counting. The class given is tissue-based.
The test system of assay [5] is LNCaP. As to the kind of experiment: Antiproliferative activity against human LNCAP cells at 10 uM after 96 hrs by MTT assay. The class given is functional, cell-based. An outline of the steps: (§2)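 Percent growth was scored against vehicle-treated control (0.1% DMSO, 1:1000 dilution of DMSO stock) using the MTT assay. LNCaP cells were in supplemented RPMI 1640 with HEPES, pyruvate and glucose; PC3 cells were in RPMI 1640 with 10% FBS. Cells were seeded at 4 × 10⁴ per well and exposed 24, 48, 72 or 96 h. MTT was added for 4 h, the formazan dissolved in DMSO, and A570 read; n = 4.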

The subject of assay [6] is PC-3. The assay can be described thus: Antiproliferative activity against human PC3 cells at 10 uM after 96 hrs by MTT assay. Type of assay: functional, cell-based. An outline of the steps: as §2
For assay [7], the system named is LNCaP. The assay can be described thus: Antiproliferative activity against human LNCAP cells after 48 hrs by MTT assay. The class given is functional, cell-based. An outline of the steps: as §1
Assay [8] deals with PC-3. The assay can be described thus: Antiproliferative activity against human PC3 cells after 48 hrs by MTT assay. The class given is functional, cell-based. The following applies: PC-3, 48 h. An outline of the steps:
as §1

Assay [9] relates to LNCaP. As to the kind of experiment: Antiproliferative activity against human LNCAP cells after 72 hrs by MTT assay. The class given is functional, cell-based. In short, it runs like this:
as §1

Assay [10] concerns PC-3. As to the kind of experiment: Antiproliferative activity against human PC3 cells after 72 hrs by MTT assay. The following applies: PC-3, 72 h. The class given is functional, cell-based. In short, it runs like this: as §1
In assay [11] the test system is LNCaP. As to the kind of experiment: Antiproliferative activity against human LNCAP cells after 96 hrs by MTT assay. Type of assay: functional, cell-based. In short, it runs like this: as §1
Assay [12] concerns PC-3. As to the kind of experiment: Antiproliferative activity against human PC3 cells after 96 hrs by MTT assay. Type of assay: functional, cell-based. The following applies: PC-3, 96 h. In short, it runs like this:
as §1

Assay [13] concerns LNCaP. The assay can be described thus: Antiproliferative activity against human LNCAP cells at 10 to 25 uM after 24 hrs by MTT assay. Type of assay: functional. In short, it runs like this:
as §2

Assay [14] has as its system PC-3. As to the kind of experiment: Antiproliferative activity against human PC3 cells at 10 to 25 uM after 24 hrs by MTT assay. The class given is functional. In short, it runs like this:
as §2

Assay [15] addresses T1, Histone deacetylase (Homo sapiens) (UniProt Q13547+O15379+Q9UBN7+Q92769+Q9UQL6+Q8WUI4+Q9BY41+Q96DB2+P56524+Q9UKV0+Q969S8). The assay can be described thus: Inhibition of HDAC in human HeLa cells at 10 uM after 10 mins by fluorometric assay. Type of assay: cell-based. In short, it runs like this:
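The HDAC fluorescent activity kit was used with supplied HeLa extract. Test agent was added in assay buffer, with trichostatin A (1 µM listed) as full-inhibition control. The reaction was started with acetyl-lysine Fluor de Lys substrate at 25–37 °C and stopped after 10 min with developer, then held 10–15 min at room temperature. Fluorescence was read at ex 360/em 460 nm. Percent inhibition was taken against the uninhibited reaction, in triplicate.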

Assay [16] concerns the target T1, Histone deacetylase (Homo sapiens). As to the kind of experiment: Inhibition of HDAC in human PC3 cells at 10 uM after 10 mins by fluorometric assay. The class given is cell-based. The settings on record: PC-3. An outline of the steps: (§3)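 LNCaP or PC3 cells were seeded at 3 × 10⁵ per dish, left overnight, then treated in medium for 1 h (and 24 h). Cells were PBS-washed and lysed, and nuclear protein was extracted with the NE-PER kit. Extracts received assay buffer only plus Fluor de Lys substrate, 10 min at 25–37 °C, then developer. Fluorescence was read at ex 360/em 460 nm relative to DMSO-treated control, in triplicate.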

The target is the same in assay [17]. The assay can be described thus: Inhibition of HDAC in human LNCAP cells at 10 uM after 10 mins by fluorometric assay. The class given is cell-based. In short, it runs like this: as §3
The target is the same in assay [18]. The following applies: HeLa, 1.5 mM.

pIC50, pKi: −log10 of the molar value. Several values for one entry are separate records, joined by “and”; a condition that tells them apart may be missing. Identical values can stand only once. Activity calls are given as the source filed them. The rule behind the calls is not given here.

Sequence of Sigma non-opioid intracellular receptor 1 (Q60492 whole entry): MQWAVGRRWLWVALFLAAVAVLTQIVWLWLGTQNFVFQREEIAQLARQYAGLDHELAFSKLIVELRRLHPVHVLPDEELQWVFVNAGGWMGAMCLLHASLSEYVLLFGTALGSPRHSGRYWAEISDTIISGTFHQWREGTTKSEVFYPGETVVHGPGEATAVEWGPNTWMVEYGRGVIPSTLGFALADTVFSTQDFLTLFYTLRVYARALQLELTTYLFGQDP
Sequence of D(3) dopamine receptor (P19020 whole entry): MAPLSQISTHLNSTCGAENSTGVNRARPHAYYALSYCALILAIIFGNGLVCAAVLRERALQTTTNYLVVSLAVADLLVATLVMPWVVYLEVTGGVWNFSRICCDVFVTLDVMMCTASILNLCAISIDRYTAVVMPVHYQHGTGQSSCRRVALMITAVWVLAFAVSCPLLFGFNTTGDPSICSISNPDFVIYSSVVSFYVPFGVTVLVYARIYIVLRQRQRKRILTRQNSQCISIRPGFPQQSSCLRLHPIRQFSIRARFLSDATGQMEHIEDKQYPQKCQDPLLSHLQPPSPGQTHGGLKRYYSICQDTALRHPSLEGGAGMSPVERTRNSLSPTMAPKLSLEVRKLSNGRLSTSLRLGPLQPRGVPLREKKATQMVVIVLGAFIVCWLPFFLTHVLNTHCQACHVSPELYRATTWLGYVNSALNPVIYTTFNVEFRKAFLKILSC
Sequence of D(2) dopamine receptor (P61169 whole entry): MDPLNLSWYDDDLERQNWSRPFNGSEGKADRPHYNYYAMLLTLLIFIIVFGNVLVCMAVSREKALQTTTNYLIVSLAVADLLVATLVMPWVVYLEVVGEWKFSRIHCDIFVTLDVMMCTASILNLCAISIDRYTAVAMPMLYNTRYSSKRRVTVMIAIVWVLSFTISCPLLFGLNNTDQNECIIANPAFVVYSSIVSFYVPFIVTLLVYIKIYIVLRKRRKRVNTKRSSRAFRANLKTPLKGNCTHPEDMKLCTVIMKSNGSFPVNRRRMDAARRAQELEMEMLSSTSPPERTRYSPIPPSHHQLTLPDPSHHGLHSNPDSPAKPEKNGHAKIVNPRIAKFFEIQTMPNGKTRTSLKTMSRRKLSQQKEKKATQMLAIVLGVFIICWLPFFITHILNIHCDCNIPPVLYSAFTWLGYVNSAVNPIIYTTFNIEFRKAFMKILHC

For the compound `OC(CCCN1CCC(O)(c2ccc(Cl)cc2)CC1)c1ccc(F)cc1` (centres undefined) [HYDROXYHALOPERIDOL], the pKi (as a rule, −log10 of the Ki, conventionally taken in molar units) in assay [1] is 9.01; on D(3) dopamine receptor it was 5.96. Moreover, the pIC50 (commonly the IC50 on a negative log10 scale, so that one unit is a factor of ten) was 3.75 with LNCaP [2] and 3.68 in the assay with PC-3 [3].
Compound `O=C(CCCN1CCC(O)(c2ccc(Cl)cc2)CC1)c1ccc(F)cc1` [HALOPERIDOL] gave a pKi in [1] of 7.80.
For `O=C(CCCc1ccccc1)OC(CCCN1CCC(O)(c2ccc(Cl)cc2)CC1)c1ccc(F)cc1` (racemic), the pKi in assay [4] is 6.79; in assay [1] it was 6.98; on D(2) dopamine receptor, less than 5.30; at D(3) dopamine receptor it was less than 5.30. The pIC50 in the assay on LNCaP [2] is 4.96; in the assay with PC-3 [3], 4.89; in the assay on LNCaP [7], 5.05; in the assay with PC-3 [8], 4.96; in the assay on LNCaP [9] it was 5.09; with PC-3 [10], 5.11. The pIC50 in the assay with LNCaP [11] was 5.18; in the assay with PC-3 [12], 5.17. Moreover, the outcome in the assay with LNCaP [5] and with PC-3 [6] was Active. The Activity with LNCaP [13] was 45% and 40% and 20%; in the assay on PC-3 [14], 10%. For the same compound, the inhibition result in assay [15], in assay [16] and in [17] was “inactive” each time.
For `O=C(O)CCCc1ccccc1`, the pKi in [4] and in assay [1] was less than 5.00 each time. The pIC50 is 2.63 in the assay with LNCaP [2] and 2.64 in the assay with PC-3 [3]. Besides, in assay [18], the inhibition (as a rule, the share of the control response that was lost under treatment) was 60%.
